# Data as given in ChEMBL document CHEMBL1800075, “Tricyclic imidazole antagonists of the Neuropeptide S Receptor” (Bioorg Med Chem Lett, 2010).
# Legend:
# Neuropeptide S receptor = target: T1, Neuropeptide S receptor (Homo sapiens, UniProt Q6W5P4); assay: Antagonist activity at human recombinant NPS receptor expressed in CHOK1 cells assessed as inhibition of NPS-induced calcium mobilization by FLIPR assay; format: functional, cell-based, CHO-K1
# T1 sequence (Q6W5P4 whole entry): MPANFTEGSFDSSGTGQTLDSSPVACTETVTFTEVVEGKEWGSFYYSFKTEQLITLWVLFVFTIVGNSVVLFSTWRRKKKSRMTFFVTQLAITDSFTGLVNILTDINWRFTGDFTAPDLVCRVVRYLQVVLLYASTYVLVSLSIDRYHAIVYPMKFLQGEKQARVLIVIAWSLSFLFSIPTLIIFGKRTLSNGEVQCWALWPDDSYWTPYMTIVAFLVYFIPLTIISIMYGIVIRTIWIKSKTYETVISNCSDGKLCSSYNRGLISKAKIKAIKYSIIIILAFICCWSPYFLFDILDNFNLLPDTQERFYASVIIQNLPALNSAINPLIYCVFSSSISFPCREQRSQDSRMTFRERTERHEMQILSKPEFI
# Procedure, shortened: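 Dual-sequence FLIPR Ca2+ mobilization on CHOK1 cells expressing recombinant NPSR, plated 24 h ahead at 15 K cells/well. Cells washed and loaded with Fluo4AM for 1 h at 37 °C, 5% CO2. Inhibition taken relative to NPS-stimulated control wells; IC50 from 4-parameter logistic fits; mean ± S.D. of multiple determinations.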
# [1] = Passive permeability of the compound; format: ADME; conditions: not told
# [2] = target: rat MDR1 (ABCB1, P-glycoprotein) (Rattus norvegicus, UniProt P43245); assay: Permeability of the compound assessed as rat MDR1-mediated directional transport ratio by cell based assay; conditions: not told
# Procedure, shortened: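 Rat MDR1 directional transport ratio, calculated as (B–A)/(A–B). Average of three experiments; interassay variability 20%.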
# [3] = Unbound fraction in rat plasma by ultracentrifugation; format: ADME, cell-free
# [4] = Inhibition of melatonin receptor
# [5] = Drug level in rat cerebrospinal fluid at 75 mg/kg, ip after 30 mins; format: ADME, organism-based; design: dose 75 mg/kg, route intraperitoneal; conditions: read-out: Drug uptake
# Procedure, shortened: (§1)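 Compound given to rats at 75 mpk IP as a solution in 25% HPB-cyclodextrin. CSF and plasma sampled at 30 min and 2 h.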
# [6] = Lipophilicity, log D of the compound by HPLC method; format: physicochemical
# [7] = AUC (0 to infinity) in rat at 2 mg/kg, po; format: ADME, organism-based; design: time infinity, dose 2 mg/kg, route oral; conditions: plasma
# Thromboxane A2 receptor = target: T2, Thromboxane A2 receptor (Homo sapiens, UniProt P21731); assay: Inhibition of thromboxane A2 receptor
# T2 sequence (P21731 whole entry): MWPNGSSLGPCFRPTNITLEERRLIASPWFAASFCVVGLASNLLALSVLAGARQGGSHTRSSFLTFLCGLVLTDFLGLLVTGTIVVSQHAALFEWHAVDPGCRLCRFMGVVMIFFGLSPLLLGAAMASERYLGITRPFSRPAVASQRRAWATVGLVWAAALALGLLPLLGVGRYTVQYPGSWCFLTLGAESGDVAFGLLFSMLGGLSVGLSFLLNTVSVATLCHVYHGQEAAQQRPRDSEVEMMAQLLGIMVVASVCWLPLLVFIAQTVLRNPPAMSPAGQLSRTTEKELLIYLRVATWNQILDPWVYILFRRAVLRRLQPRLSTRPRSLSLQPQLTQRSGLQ
# [8] = Inhibition of sodium channel site 2
# [9] = Drug level in rat cerebrospinal fluid at 75 mg/kg, ip after 2 hrs; format: ADME, organism-based; design: dose 75 mg/kg, route intraperitoneal; conditions: read-out: Drug uptake; procedure, shortened: as §1
# [10] = Ratio drug level in CSF to plasma in rat at 75 mg/kg, ip; format: ADME, organism-based; design: dose 75 mg/kg, route intraperitoneal; procedure, shortened: as §1
# [11] = AUC (0 to infinity) in rat at 10 mg/kg, po; format: ADME, organism-based; design: time infinity, dose 10 mg/kg, route oral; conditions: plasma
# Cannabinoid receptor 1 = Cannabinoid receptor 1 (Homo sapiens, UniProt P21554); assay: Inhibition of CB1 receptor
# Plasma [12] = assay: Unbound free concentration in rat plasma at 30 mg/kg, ip measured after 30 mins; format: ADME, organism-based; design: dose 30 mg/kg, route intraperitoneal; conditions: in vivo, 0.5 h
# Procedure, shortened: (§2)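 Compound dosed to rats at 30 mpk IP. Plasma levels measured at 30 min, 1 h and 2 h. Unbound exposures obtained by correcting for plasma free fraction.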
# Plasma [13] = assay: Unbound free concentration in rat plasma at 30 mg/kg, ip measured after 1 hr; format: ADME, organism-based; design: dose 30 mg/kg, route intraperitoneal; conditions: in vivo; procedure, shortened: as §2
# [14] = Drug level in plasma of rat at 30 mg/kg, ip measured after 2 hrs; format: ADME, organism-based; design: dose 30 mg/kg, route intraperitoneal; procedure, shortened: as §2
# [15] = Drug level in plasma of rat at 30 mg/kg, ip measured after 30 mins; format: ADME, organism-based; design: dose 30 mg/kg, route intraperitoneal; procedure, shortened: as §2
# [16] = Drug level in plasma of rat at 30 mg/kg, ip measured after 1 hr; format: ADME, organism-based; design: dose 30 mg/kg, route intraperitoneal; procedure, shortened: as §2
# Plasma [17] = assay: Unbound free concentration in rat plasma at 30 mg/kg, ip measured after 2 hrs; format: ADME, organism-based; design: dose 30 mg/kg, route intraperitoneal; conditions: in vivo; procedure, shortened: as §2
# [18] = Clearance in iv dosed rat; format: ADME, organism-based; conditions: in vivo
# Procedure, shortened: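 IV clearance in rats measured in cassette dosing experiments.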
# [19] = Lipophilicity, log P of the compound; format: physicochemical; conditions: octanol/water
# Sequence of rat MDR1 (ABCB1, P-glycoprotein) (P43245 whole entry): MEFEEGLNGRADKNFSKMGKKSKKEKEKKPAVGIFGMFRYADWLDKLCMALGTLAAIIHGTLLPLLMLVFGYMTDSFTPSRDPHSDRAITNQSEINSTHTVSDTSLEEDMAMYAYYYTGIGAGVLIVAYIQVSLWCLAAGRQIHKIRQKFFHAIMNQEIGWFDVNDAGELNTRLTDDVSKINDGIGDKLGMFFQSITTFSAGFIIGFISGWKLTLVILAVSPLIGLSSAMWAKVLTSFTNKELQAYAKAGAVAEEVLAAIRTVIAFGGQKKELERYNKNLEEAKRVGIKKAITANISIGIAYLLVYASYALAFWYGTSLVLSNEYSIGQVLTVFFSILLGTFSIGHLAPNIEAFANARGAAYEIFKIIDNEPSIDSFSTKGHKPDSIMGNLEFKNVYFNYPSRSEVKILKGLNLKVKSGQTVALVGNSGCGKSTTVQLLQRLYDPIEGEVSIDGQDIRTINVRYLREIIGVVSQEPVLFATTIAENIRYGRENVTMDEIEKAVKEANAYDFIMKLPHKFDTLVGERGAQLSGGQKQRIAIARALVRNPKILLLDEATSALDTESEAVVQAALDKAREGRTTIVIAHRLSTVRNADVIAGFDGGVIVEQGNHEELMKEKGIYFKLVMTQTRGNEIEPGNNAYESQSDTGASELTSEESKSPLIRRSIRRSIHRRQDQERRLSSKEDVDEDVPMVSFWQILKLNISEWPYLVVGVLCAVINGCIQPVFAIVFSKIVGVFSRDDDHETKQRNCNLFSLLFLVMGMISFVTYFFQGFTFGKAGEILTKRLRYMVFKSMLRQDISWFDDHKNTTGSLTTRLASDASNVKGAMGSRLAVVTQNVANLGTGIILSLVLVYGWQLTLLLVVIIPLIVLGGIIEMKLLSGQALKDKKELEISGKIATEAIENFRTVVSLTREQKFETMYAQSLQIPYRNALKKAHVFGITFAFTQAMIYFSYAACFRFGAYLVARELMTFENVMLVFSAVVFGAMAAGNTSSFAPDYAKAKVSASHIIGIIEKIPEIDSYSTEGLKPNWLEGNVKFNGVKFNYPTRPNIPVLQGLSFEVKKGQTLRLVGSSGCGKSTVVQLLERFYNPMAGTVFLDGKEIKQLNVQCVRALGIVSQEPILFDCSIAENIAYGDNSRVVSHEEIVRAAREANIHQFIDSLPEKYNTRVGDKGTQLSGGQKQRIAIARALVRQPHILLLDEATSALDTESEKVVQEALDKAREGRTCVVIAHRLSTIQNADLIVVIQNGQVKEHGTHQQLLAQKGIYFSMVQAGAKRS
# Sequence of Cannabinoid receptor 1 (P21554 whole entry): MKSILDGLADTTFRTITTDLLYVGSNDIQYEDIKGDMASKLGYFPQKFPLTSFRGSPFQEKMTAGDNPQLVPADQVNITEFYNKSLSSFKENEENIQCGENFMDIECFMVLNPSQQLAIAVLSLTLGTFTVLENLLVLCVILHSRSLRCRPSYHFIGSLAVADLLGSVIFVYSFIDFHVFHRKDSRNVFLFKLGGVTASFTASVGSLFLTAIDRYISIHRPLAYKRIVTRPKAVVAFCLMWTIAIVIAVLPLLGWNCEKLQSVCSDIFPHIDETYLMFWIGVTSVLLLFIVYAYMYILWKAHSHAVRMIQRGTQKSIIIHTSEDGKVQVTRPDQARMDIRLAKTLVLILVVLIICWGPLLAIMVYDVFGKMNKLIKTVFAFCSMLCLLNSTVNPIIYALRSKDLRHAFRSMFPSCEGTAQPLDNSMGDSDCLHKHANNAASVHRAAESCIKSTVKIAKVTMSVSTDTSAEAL
Structure (SMILES),IC50 (Neuropeptide S receptor) [nM],efflux ratio [2],fraction unbound [3],also measured
Fc1ccc(C2(CC3CCOCC3)c3ccccc3-c3nccn32)cc1 (configuration not stated),660,–,–,–
Fc1ccc(C2(Cc3ccccc3)c3ccccc3-c3nccn32)cc1 (configuration not stated),336,–,–,–
Clc1ccc(C2(Cc3ccccc3)c3ccccc3-c3nccn32)cc1 (configuration not stated),358,–,–,–
Cc1ccc(C2(Cc3ccccc3)c3ccccc3-c3nccn32)cc1 (configuration not stated),1320,–,–,–
N#Cc1ccc(C2(Cc3ccccc3)c3ccccc3-c3nccn32)cc1 (configuration not stated),387,0.9,0.17,Papp [1]: 33 ×10⁻⁶ cm/s
Brc1cccc(C2(Cc3ccccc3)c3ccccc3-c3nccn32)c1 (configuration not stated),1730,–,–,–
N#Cc1cccc(C2(Cc3ccccc3)c3ccccc3-c3nccn32)c1 (configuration not stated),3170,–,–,–
Brc1ccc(C2(Cc3ccccc3)c3ccccc3-c3nccn32)cn1 (configuration not stated),1500,–,–,–
Brc1ccc(C2(Cc3ccccc3)c3ccccc3-c3nccn32)nc1 (configuration not stated),2180,–,–,–
N#Cc1ccc(C2(CC3CCOCC3)c3ccccc3-c3nccn32)cc1 (configuration not stated),635,–,–,–
Clc1ccc(C2(CC3CCOCC3)c3ccccc3-c3nccn32)cc1 (configuration not stated),134,1.4,0.018,Papp [1]: 31 ×10⁻⁶ cm/s
Brc1ccc(C2(CC3CCCC3)c3ccccc3-c3nccn32)cn1 (configuration not stated),851,1.3,0.013,Papp [1]: 25 ×10⁻⁶ cm/s
N#Cc1ccc(C2(CC3CCCC3)c3ccccc3-c3nccn32)cc1 (configuration not stated),145,0.6,0.011,Papp [1]: 22 ×10⁻⁶ cm/s
N#Cc1ccc(C2(CC3CCCCC3)c3ccccc3-c3nccn32)cc1 (configuration not stated),114,1.6,–,Papp [1]: 17 ×10⁻⁶ cm/s
COc1ccc2c(c1)C(CC1CCOCC1)(c1ccc(Cl)cc1)n1ccnc1-2 (configuration not stated),82,1.3,0.016,IC50 [4]: 1300 nM; concentration at 0.5 h [5]: 594 nM; logD [6]: 3.2; AUC(0-inf) [7]: 0.114 µM·h; IC50 (Thromboxane A2 receptor): 7000 nM; IC50 [8]: 4000 nM; concentration at 2 h [9]: 153 nM; Ratio [10]: 1%
COc1cccc2c1C(CC1CCOCC1)(c1ccc(Cl)cc1)n1ccnc1-2 (configuration not stated),46,–,0.008,AUC(0-inf) [11]: 0.425 µM·h
COc1ccc2c(c1)C(CCC(=O)N1[C@H](C)CC[C@@H]1C)(c1ccc(Cl)cc1)n1ccnc1-2 (some centres not stated),50,2.2,0.007,AUC(0-inf) [7]: 0.115 µM·h
CCN(CC)C(=O)CCC1(c2ccc(Cl)cc2)c2c(OC)cccc2-c2nccn21 (configuration not stated),43,2.9,0.013,IC50 (Cannabinoid receptor 1): 6000 nM; Cp(f) (Plasma [12]): 101 nM; Cp(f) (Plasma [13]): 66 nM; concentration at 2 h [14]: 3000 nM; concentration at 0.5 h [15]: 7800 nM; AUC(0-inf) [11]: 1.15 µM·h; concentration at 1 h [16]: 5100 nM; Cp(f) (Plasma [17]): 39 nM

Structure (SMILES),IC50 (Neuropeptide S receptor) [nM],efflux ratio [2],fraction unbound [3],also measured
Brc1ccc(C2(Cc3ccccc3)c3cccnc3-c3nccn32)cc1 (configuration not stated),1460,–,–,–
CCC1CCCCN1C(=O)CCC1(c2ccc(Cl)cc2)c2ccccc2-c2nccn21 (mixture of isomers),131,1.6,0.011,clearance [18]: 20 mL/min/kg
CC(C1CCN(C(=O)CCC2(c3ccc(Cl)cc3)c3ccccc3-c3nccn32)CC1)N1CCCC1 (mixture of isomers),126,34.2,0.081,clearance [18]: 38 mL/min/kg
O=C(CCC1(c2ccc(Cl)cc2)c2ccccc2-c2nccn21)N1C2CCCC1CC2 (mixture of isomers),95,1.7,0.006,clearance [18]: 34 mL/min/kg
C[C@@H]1CC[C@H](C)N1C(=O)CCC1(c2ccc(Cl)cc2)c2ccccc2-c2nccn21 (mixture of isomers),92,1.5,0.006,clearance [18]: 36 mL/min/kg
CC(C1CCN(C(=O)CCC2(c3ccc(Cl)cc3)c3ccccc3-c3nccn32)CC1)N1CCC(F)(F)C1 (mixture of isomers),239,2,0.029,clearance [18]: 38 mL/min/kg
Brc1ccc(C2(Cc3ccccc3)c3ccccc3-c3nccn32)cc1 (racemic),380,–,–,–
N#Cc1ccccc1CC1(c2ccc(Br)cc2)c2ccccc2-c2nccn21 (racemic),369,1.7,< 0.01,Papp [1]: 17 ×10⁻⁶ cm/s
Brc1ccc(C2(Cc3cccnc3)c3ccccc3-c3nccn32)cc1 (racemic),351,2.1,0.021,Papp [1]: 31 ×10⁻⁶ cm/s
Brc1ccc(C2(CC3CCCCC3)c3ccccc3-c3nccn32)cc1 (racemic),254,–,–,–
Brc1ccc(C2(CC3CCCC3)c3ccccc3-c3nccn32)cc1 (racemic),321,–,–,–
Brc1ccc(C2(CC3CCOCC3)c3ccccc3-c3nccn32)cc1 (racemic),92,1.2,0.19,Papp [1]: 31 ×10⁻⁶ cm/s; clearance [18]: 48 mL/min/kg
Brc1ccc(C2(CCC3CCOCC3)c3ccccc3-c3nccn32)cc1 (racemic),154,–,–,–
CC(C)N(C(=O)CCC1(c2ccc(Cl)cc2)c2ccccc2-c2nccn21)C(C)C (racemic),96,1.4,0.008,clearance [18]: 26 mL/min/kg
CCN(C(=O)CCC1(c2ccc(Cl)cc2)c2ccccc2-c2nccn21)C(C)C (racemic),138,2.3,0.007,clearance [18]: 31 mL/min/kg
CCN(CC)C(=O)CCC1(c2ccc(Cl)cc2)c2ccccc2-c2nccn21 (racemic),–,–,–,clearance [18]: 38 mL/min/kg; AUC(0-inf) [11]: 0.18 µM·h
"CCN(CC)C(=O)CCC1(c2ccc(Cl)cc2)c2ccccc2-c2nccn21 (single isomer, unassigned)",90,2.1,0.022,–
Brc1ccc(C2(Cc3ccccc3)c3ccccc3-c3nccn32)cc1 (stereo in doubt; 2),163,–,0.01,Papp [1]: 10 ×10⁻⁶ cm/s; logP [19]: > 3.8
